Results published in ChEMBL document CHEMBL1143382, “Discovery of chiral cyclopropyl dihydro-alkylthio-benzyl-oxopyrimidine (S-DABO) derivatives as potent HIV-1 reverse transcriptase inhibitors with high activity against clinically relevant mutants” (J Med Chem, 2009).

How the values were obtained:
[1] = tested on: Human immunodeficiency virus 1; assay: Antiviral activity against HIV1 reverse transcriptase Y181C mutant infected in human MT4 cells after 5 days by MTT assay; type: functional, organism-based; conditions: Human immunodeficiency virus 1, MT4, 120 h
In short: (§1)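 MT-4 lymphoid cells infected with the HIV-1 strain carrying the indicated RT mutation in the presence of varying compound concentrations. Viable cells counted by tetrazolium (MTT) colorimetric read-out at day 5 post-infection. […] Mock-infected cells were used for cytotoxicity. Values are means of at least two experiments.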

[2] = Cytotoxicity against human MT4 cells by MTT assay; type: cell-based
[3] = tested on: Human immunodeficiency virus 1; assay: Antiviral activity against HIV1 reverse transcriptase Y188L mutant infected in human MT4 cells after 5 days by MTT assay; type: functional, organism-based; conditions: Human immunodeficiency virus 1, MT4, 120 h; in short: as §1
[4] = tested on: Human immunodeficiency virus type 1 reverse transcriptase (Human immunodeficiency virus 1), Q72547 [K103N]
[5] = biological target: Human immunodeficiency virus type 1 reverse transcriptase (Human immunodeficiency virus 1) (UniProt Q72547)
[6] = tested on: Human immunodeficiency virus type 1 reverse transcriptase (Human immunodeficiency virus 1), Q72547 [Y181I]
[7] = tested on: Human immunodeficiency virus 1; assay: Antiviral activity against HIV1 reverse transcriptase K103N mutant infected in human MT4 cells after 5 days by MTT assay; type: functional, organism-based; conditions: Human immunodeficiency virus 1, MT4, 120 h; in short: as §1
[8] = tested on: Human immunodeficiency virus 1; assay: Antiviral activity against wild type HIV1 NL4-3 infected in human MT4 cells after 5 days by MTT assay; type: functional, organism-based; conditions: Human immunodeficiency virus 1, NL4-3, MT4, 120 h
[9] = biological target: T1, Human immunodeficiency virus type 1 reverse transcriptase (Human immunodeficiency virus 1, UniProt Q72547, K103N); assay: Inhibition of HIV1 recombinant reverse transcriptase K103N mutant-DNA binary complex expressed in Escherichia coli BL21
[10] = biological target: T2, Human immunodeficiency virus type 1 reverse transcriptase (Human immunodeficiency virus 1, UniProt Q72547); assay: Inhibition of wild type HIV1 reverse transcriptase-DNA binary complex
[11] = biological target: T1, Human immunodeficiency virus type 1 reverse transcriptase; assay: Inhibition of HIV1 recombinant reverse transcriptase K103N mutant-DNA-dNTP ternary complex expressed in Escherichia coli BL21
[12] = biological target: T2, Human immunodeficiency virus type 1 reverse transcriptase; assay: Inhibition of wild type HIV1 free reverse transcriptase
[13] = biological target: Human immunodeficiency virus type 1 reverse transcriptase (Human immunodeficiency virus 1) (UniProt Q72547); assay: Binding affinity to HIV1 reverse transcriptase treated for 3 mins by surface plasmon resonance
[14] = biological target: T2, Human immunodeficiency virus type 1 reverse transcriptase; assay: Inhibition of wild type HIV1 reverse transcriptase-DNA-dNTP ternary complex
[15] = biological target: T1, Human immunodeficiency virus type 1 reverse transcriptase; assay: Inhibition of HIV1 recombinant free reverse transcriptase K103N mutant expressed in Escherichia coli BL21

SMILES | EC50 [1] [nM] | CC50 [2] [nM] | EC50 [3] [nM] | ID50 [4] [nM] | ID50 [5] [nM] | ID50 [6] [nM] | EC50 [7] [nM] | EC50 [8] [nM] | Ki [9] [nM] | Ki [10] [nM] | Ki [11] [nM] | Ki [12] [nM] | Ka [13] [×10⁴ /M/s] | Ki [14] [nM] | Ki [15] [nM]
Cc1ccnc2c1NC(=O)c1cccnc1N2C1CC1 [NEVIRAPINE] | > 7500 | > 7500 | > 7500 |  |  |  |  |  |  |  |  |  |  |  | 
COc1ccc(/C=C/CSc2nc([C@@H](C)c3c(F)cccc3F)c(C)c(=O)[nH]2)cc1 |  |  |  | 7010 | 600 | 27800 |  |  |  |  |  |  |  |  | 
O=C1Nc2ccc(Cl)cc2[C@@](C#CC2CC2)(C(F)(F)F)O1 [EFAVIRENZ] | 8 | > 320 | 3 |  |  |  |  |  |  |  |  |  |  |  | 
COc1ccc(C2CC2CSc2nc(C(C)c3c(F)cccc3F)c(C)c(=O)[nH]2)cc1 (racemic) | 160 | 37300 | 45 | 3000 | 40 | 6000 | 520 | 0.6 |  |  |  |  |  |  | 
COc1ccc([C@@H]2C[C@H]2CSc2nc([C@H](C)c3c(F)cccc3F)c(C)c(=O)[nH]2)cc1 | 13 | 14600 | 1.5 | 40 | 20 | 800 | 36 | 0.07 | 40 | 8 | 30 | 10 | 1 | 9 | 65
COc1ccc([C@H]2C[C@@H]2CSc2nc([C@H](C)c3c(F)cccc3F)c(C)c(=O)[nH]2)cc1 | 2700 | > 56200 | 700 | 400 | 40 | 900 | 3710 | 10 | 400 | 30 | 300 | 40 |  | 40 | 600
Cc1cc(C#N)cc(C)c1Oc1nc(Nc2ccc(C#N)cc2)nc(N)c1Br |  |  |  |  |  |  |  |  |  |  |  |  | 0.8 |  | 
Cc1c([C@H](C)c2c(F)cccc2F)nc(SC/C=C/c2ccccc2)[nH]c1=O |  |  |  | 470 | 10 | 2990 |  |  |  |  |  |  |  |  | 
COc1ccc(/C=C/CSc2nc(C(C)c3c(F)cccc3F)c(C)c(=O)[nH]2)cc1 (racemic) |  |  |  |  |  |  |  |  |  |  |  |  | 1 |  | 
COc1ccc([C@H]2C[C@@H]2CSc2nc([C@@H](C)c3c(F)cccc3F)c(C)c(=O)[nH]2)cc1 | 7240 | > 56200 | 1080 | 830 | 120 | 2300 | 5510 | 90 |  |  |  |  |  |  | 
COc1ccc([C@@H]2C[C@H]2CSc2nc([C@@H](C)c3c(F)cccc3F)c(C)c(=O)[nH]2)cc1 | 520 | 47200 | 190 | 600 | 300 | 6000 | 2550 | 4.9 |  |  |  |  |  |  | 
